In ChEMBL document CHEMBL3286272, “Synthesis, biological, and biophysical studies of DAG-indololactones designed as selective activators of RasGRP” (Bioorg Med Chem, 2014):
The source made the active and inactive calls. The calls are words filed in the database; no cut-off is given here.

Columns and labels:
[1] = molecular target: T1, RAS guanyl-releasing protein 1 (Homo sapiens, UniProt O95267); test: Displacement of [3H]PDBu from recombinant RasGRP1 C1 domain (unknown origin) after 10 mins by scintillation counting analysis in presence of phosphatidylserine
T1 sequence (O95267 whole entry): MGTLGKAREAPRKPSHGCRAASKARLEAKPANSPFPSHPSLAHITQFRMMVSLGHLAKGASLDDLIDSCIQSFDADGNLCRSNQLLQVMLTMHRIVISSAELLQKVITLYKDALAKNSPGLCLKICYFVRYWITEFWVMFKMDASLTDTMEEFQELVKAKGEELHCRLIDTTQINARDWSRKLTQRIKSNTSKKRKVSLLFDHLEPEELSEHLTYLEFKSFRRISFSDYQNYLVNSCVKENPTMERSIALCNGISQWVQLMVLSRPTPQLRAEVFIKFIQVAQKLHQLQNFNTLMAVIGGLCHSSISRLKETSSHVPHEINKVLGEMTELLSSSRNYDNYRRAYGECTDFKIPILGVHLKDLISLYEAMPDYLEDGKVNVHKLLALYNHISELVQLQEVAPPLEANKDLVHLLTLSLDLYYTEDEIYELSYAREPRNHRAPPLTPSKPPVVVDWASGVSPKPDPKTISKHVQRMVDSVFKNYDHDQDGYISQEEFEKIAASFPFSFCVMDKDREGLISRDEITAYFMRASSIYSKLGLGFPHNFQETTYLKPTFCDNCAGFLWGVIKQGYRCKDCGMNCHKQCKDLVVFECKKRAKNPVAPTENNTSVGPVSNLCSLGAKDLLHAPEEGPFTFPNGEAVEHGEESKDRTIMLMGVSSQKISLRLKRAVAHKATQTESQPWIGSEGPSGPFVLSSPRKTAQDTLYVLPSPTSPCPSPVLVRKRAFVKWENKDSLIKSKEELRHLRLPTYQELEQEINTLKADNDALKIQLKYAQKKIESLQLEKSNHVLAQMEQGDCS
In short: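 [3H]PDBu binding competition with 100 μg/ml phosphatidylserine present; PKCα and RasGRP1-C1 assayed at 37°C for stability. Values are mean ± SEM of triplicate independent experiments.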

Lipid bilayer = test: Binding affinity to NBD-PE embedded 9:1 DMPC/DMPG giant vesicle at 6.05 uM by FRET analysis
In short: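 Giant vesicles containing NBD-PE (100:1 phospholipid:fluorophore) were mixed with 6.05 μM compound from DMSO stock in Tris/sucrose/KCl buffer pH 7.4. NBD-PE emission was recorded after excitation at 330–370 nm, the indole excitation range. Triton addition served as the disruption control.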

[2] = molecular target: Protein kinase C delta type (Homo sapiens) (UniProt Q05655); test: Binding affinity to recombinant human GFP-tagged PKC-delta expressed in human LNCAP cells assessed as induction of protein translocation from plasma membrane to internal membrane at 10000 nM after 2 to 10 mins by confocal microscopic analysis; assay type: cell-based
In short: (§1)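 LNCaP cells were transiently transfected with human GFP-PKCδ or GFP-RasGRP3 and imaged 24 h later by live confocal microscopy (488 nm excitation) every 30 s for 30 min after 10 μM ligand. Distribution was assessed from representative images. n = 3–6.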

[3] = molecular target: Protein kinase C (PKC) (Homo sapiens) (UniProt O94806+P41743+P17252+P05129+Q05655+P05771+Q05513+Q02156+P24723+Q15139+Q04759); test: Activation of PKC in human Ramos cells assessed as PKD1 phosphorylation at S744/S748 at 10000 nM after 30 mins by Western blot analysis; assay type: cell-based
In short: (§2)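 Ramos cells in RPMI-1640 with 10% FBS and 1% L-glutamine, plated at 300,000 cells/ml, were exposed after 24 h to 0.01, 0.1, 1 and 10 μM compound for 30 min. Lysates were made in PBS with 0.5% Triton X-100 and sonicated. 7.5 μg protein was run on 10% Tris-glycine gels, blotted to nitrocellulose, probed overnight with phospho-specific primary antibodies and detected by ECL.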

[4] = molecular target: T2, Ras guanyl-releasing protein 3 (Homo sapiens) (UniProt Q8IV61); test: Binding affinity to recombinant human GFP-tagged RasGRP3 expressed in human LNCAP cells assessed as induction of protein translocation from plasma membrane to internal membrane at 10000 nM after 2 to 10 mins by confocal microscopic analysis; assay type: cell-based; in short: as §1
T2 sequence (whole entry): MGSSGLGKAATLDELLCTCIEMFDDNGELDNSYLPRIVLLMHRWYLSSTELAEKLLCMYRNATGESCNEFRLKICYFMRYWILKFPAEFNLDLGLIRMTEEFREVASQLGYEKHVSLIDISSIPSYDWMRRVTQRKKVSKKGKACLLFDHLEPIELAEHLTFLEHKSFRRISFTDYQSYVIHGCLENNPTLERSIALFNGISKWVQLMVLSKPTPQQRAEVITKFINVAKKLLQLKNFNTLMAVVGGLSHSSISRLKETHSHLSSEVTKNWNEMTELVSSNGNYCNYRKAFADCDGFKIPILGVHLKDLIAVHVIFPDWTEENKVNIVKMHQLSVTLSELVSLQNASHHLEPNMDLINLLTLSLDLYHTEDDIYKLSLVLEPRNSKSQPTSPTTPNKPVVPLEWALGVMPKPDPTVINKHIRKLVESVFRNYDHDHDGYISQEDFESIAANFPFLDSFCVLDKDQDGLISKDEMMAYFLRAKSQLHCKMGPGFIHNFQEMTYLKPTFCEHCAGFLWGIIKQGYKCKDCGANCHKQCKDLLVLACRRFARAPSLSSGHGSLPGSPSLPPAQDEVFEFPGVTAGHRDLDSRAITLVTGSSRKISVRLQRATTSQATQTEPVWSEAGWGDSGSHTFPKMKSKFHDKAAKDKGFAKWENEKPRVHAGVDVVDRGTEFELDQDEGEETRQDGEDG

Homo sapiens = organism: Homo sapiens; test: Selectivity ratio of Ki for recombinant human PKC-epsilon to Ki for recombinant RasGRP1 C1 domain (unknown origin)
[5] = molecular target: Protein kinase C delta type (Homo sapiens) (UniProt Q05655); test: Activation of PKC-delta in HEK293 cells overexpressing RasGRP3 assessed as protein phosphorylation at S299 at 0.1 to 30 uM after 30 mins by Western blot analysis; assay type: cell-based
[6] = Binding affinity to 9:1 DMPG/DMPC giant vesicle at 6.05 uM by fluorescence emission spectra analysis; settings: in the assay text read “9:1 DMPC/DMPG” for “9:1 DMPG/DMPC”
In short: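 Intrinsic 1-methylindole emission of 6.05 μM compound in Tris/sucrose/KCl buffer pH 7.4 was recorded at 27°C while titrating with DMPC/DMPG giant vesicles (5–30 μL), with excitation at each compound's own wavelength. Vesicle light scattering was under 5% of the signal.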

[7] = molecular target: Protein kinase C delta type (Homo sapiens) (UniProt Q05655); test: Activation of PKC-delta in human Ramos cells assessed as protein phosphorylation at S299 at 10000 nM after 30 mins by Western blot analysis; assay type: cell-based; in short: as §2
[8] = molecular target: Protein kinase C delta type (Homo sapiens) (UniProt Q05655); test: Activation of PKC-delta in HEK293 cells assessed as protein phosphorylation at S299 at 0.1 to 30 uM after 30 mins by Western blot analysis; assay type: cell-based

Chain of Protein kinase C delta type (Homo sapiens) (Q05655 whole entry, looked up): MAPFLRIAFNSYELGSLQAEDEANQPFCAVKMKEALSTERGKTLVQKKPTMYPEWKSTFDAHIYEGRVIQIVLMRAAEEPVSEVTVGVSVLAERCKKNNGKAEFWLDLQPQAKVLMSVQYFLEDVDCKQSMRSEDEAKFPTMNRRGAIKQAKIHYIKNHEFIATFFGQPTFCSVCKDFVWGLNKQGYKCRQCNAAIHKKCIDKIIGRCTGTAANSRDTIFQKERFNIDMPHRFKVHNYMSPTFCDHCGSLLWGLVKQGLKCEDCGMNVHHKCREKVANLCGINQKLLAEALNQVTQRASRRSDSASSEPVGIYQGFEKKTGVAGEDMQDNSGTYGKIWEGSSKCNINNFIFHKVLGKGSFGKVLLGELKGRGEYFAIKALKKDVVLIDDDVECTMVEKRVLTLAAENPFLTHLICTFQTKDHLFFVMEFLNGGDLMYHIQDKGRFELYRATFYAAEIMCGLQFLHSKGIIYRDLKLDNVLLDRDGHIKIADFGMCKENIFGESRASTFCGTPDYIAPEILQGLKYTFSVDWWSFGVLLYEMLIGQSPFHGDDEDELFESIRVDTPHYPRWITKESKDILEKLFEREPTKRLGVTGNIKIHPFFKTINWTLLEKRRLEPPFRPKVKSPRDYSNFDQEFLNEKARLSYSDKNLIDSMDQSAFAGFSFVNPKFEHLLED

Ki [1] [nM]	Activity (Lipid bilayer)	Activity [2]	Activity [3]	Activity [4]	Ratio Ki (Homo sapiens)	Activity [5]	Activity [6]	Activity [7]	Activity [8]	Structure (SMILES)
0.25	inactive	Active	Active	Active	84	Active	inactive	Active	Active	CCCC(CCC)C(=O)OCC1(CO)C/C(=C\c2cn(C)c3ccccc23)C(=O)O1 (centres undefined)
0.87	Active	Active	Active	Active	9.3	Active	Active	Active	Active	CCCC(CCC)C(=O)OCC1(CO)C/C(=C\c2ccc3ccn(C)c3c2)C(=O)O1 (centres undefined)
0.41	Active	Active	Active	Active	5.3	Active	inactive	Active	Active	CCCC(CCC)C(=O)OCC1(CO)C/C(=C\c2ccc3c(ccn3C)c2)C(=O)O1 (centres undefined)
0.69	Active	Active	Active	Active	17	Active	inactive	Active	Active	CCCC(CCC)C(=O)OCC1(CO)C/C(=C\c2cccc3ccn(C)c23)C(=O)O1 (centres undefined)
1.55	–	Active	Active	Active	9.4	Active	Active	Active	Active	CCCC(CCC)C(=O)OCC1(CO)C/C(=C\c2cccc3c2ccn3C)C(=O)O1 (centres undefined)
